Experimental data as given in ChEMBL document CHEMBL1287651, “Synthesis and in vitro antibacterial activity of fluoroquinolone derivatives containing 3-(N'-alkoxycarbamimidoyl)-4-(alkoxyimino) pyrrolidines” (2010).
Converted amounts (≈) assume the structure as drawn.

Columns and labels:
Format in all cases: functional
Escherichia coli [1] = assay: Antibacterial activity against Escherichia coli 08-21 after 18 to 24 hrs by twofold serial dilution method
Outline: (§1)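 MIC determined by the standard twofold serial dilution method on agar media, screening against Gram-positive and Gram-negative strains. Levofloxacin and gemifloxacin were run alongside as reference drugs.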

Enterococcus faecalis [2] = assay: Antibacterial activity against Enterococcus faecalis 08-10 after 18 to 24 hrs by twofold serial dilution method; outline: as §1
Pseudomonas aeruginosa [3] = assay: Antibacterial activity against Pseudomonas aeruginosa 09-34 after 18 to 24 hrs by twofold serial dilution method; outline: as §1
Escherichia coli [4] = assay: Antibacterial activity against Escherichia coli 08-22 after 18 to 24 hrs by twofold serial dilution method; outline: as §1
Klebsiella pneumoniae [5] = assay: Antibacterial activity against Klebsiella pneumoniae 09-21 after 18 to 24 hrs by twofold serial dilution method; outline: as §1
Escherichia coli [6] = assay: Antibacterial activity against Escherichia coli ATCC 25922 after 18 to 24 hrs by twofold serial dilution method; outline: as §1
Staphylococcus aureus [7] = assay: Antibacterial activity against methicillin-sensitive Staphylococcus aureus 08-2 after 18 to 24 hrs by twofold serial dilution method
Outline: (§2)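 Standard twofold serial agar dilution method on agar media for MIC determination. Screened against representative Gram-positive and Gram-negative strains. Levofloxacin and GMFX served as control drugs.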

[8] = tested on: Staphylococcus epidermidis; assay: Antibacterial activity against methicillin-sensitive Staphylococcus epidermidis 09-6 after 18 to 24 hrs by twofold serial dilution method; outline: as §2
[9] = tested on: Staphylococcus epidermidis; assay: Antibacterial activity against methicillin-resistant Staphylococcus epidermidis 09-2 after 18 to 24 hrs by twofold serial dilution method; outline: as §2
[10] = tested on: Staphylococcus epidermidis; assay: Antibacterial activity against methicillin-resistant Staphylococcus epidermidis 09-4 after 18 to 24 hrs by twofold serial dilution method; outline: as §2
Klebsiella pneumoniae [11] = assay: Antibacterial activity against Klebsiella pneumoniae 09-23 after 18 to 24 hrs by twofold serial dilution method; outline: as §1
Pseudomonas aeruginosa [12] = assay: Antibacterial activity against Pseudomonas aeruginosa ATCC 27853 after 18 to 24 hrs by twofold serial dilution method; outline: as §1
[13] = tested on: Staphylococcus epidermidis; assay: Antibacterial activity against methicillin-resistant Staphylococcus epidermidis 09-3 after 18 to 24 hrs by twofold serial dilution method; outline: as §2
Enterococcus faecium [14] = assay: Antibacterial activity against Enterococcus faecium 08-2 after 18 to 24 hrs by twofold serial dilution method; outline: as §1
Pseudomonas aeruginosa [15] = assay: Antibacterial activity against Pseudomonas aeruginosa 09-35 after 18 to 24 hrs by twofold serial dilution method; outline: as §1
Enterococcus faecium [16] = assay: Antibacterial activity against Enterococcus faecium 08-7 after 18 to 24 hrs by twofold serial dilution method; outline: as §1
Staphylococcus aureus [17] = assay: Antibacterial activity against methicillin-resistant Staphylococcus aureus 08-1 after 18 to 24 hrs by twofold serial dilution method; outline: as §2
Klebsiella pneumoniae [18] = assay: Antibacterial activity against Klebsiella pneumoniae 09-22 after 18 to 24 hrs by twofold serial dilution method; outline: as §1
[19] = tested on: Staphylococcus epidermidis; assay: Antibacterial activity against methicillin-sensitive Staphylococcus epidermidis 09-3 after 18 to 24 hrs by twofold serial dilution method; outline: as §2
Pseudomonas aeruginosa [20] = assay: Antibacterial activity against Pseudomonas aeruginosa 09-33 after 18 to 24 hrs by twofold serial dilution method; outline: as §1
Staphylococcus aureus [21] = assay: Antibacterial activity against Staphylococcus aureus ATCC […] after 18 to 24 hrs by twofold serial dilution method; outline: as §1
Streptococcus pneumoniae [22] = assay: Antibacterial activity against Streptococcus pneumoniae 08-2 after 18 to 24 hrs by twofold serial dilution method; outline: as §1
Pseudomonas aeruginosa [23] = assay: Antibacterial activity against Pseudomonas aeruginosa 09-32 after 18 to 24 hrs by twofold serial dilution method; outline: as §1
Streptococcus pneumoniae [24] = assay: Antibacterial activity against Streptococcus pneumoniae 08-4 after 18 to 24 hrs by twofold serial dilution method; outline: as §1
Enterococcus faecalis [25] = assay: Antibacterial activity against Enterococcus faecalis 08-12 after 18 to 24 hrs by twofold serial dilution method; outline: as §1

| SMILES | MIC (Escherichia coli [1]) [µg/mL] | MIC (Enterococcus faecalis [2]) [µg/mL] | MIC (Escherichia coli [4]) [µg/mL] | MIC (Klebsiella pneumoniae [5]) [µg/mL] | MIC (Escherichia coli [6]) [µg/mL] | MIC (Staphylococcus aureus [7]) [µg/mL] | MIC [8] [µg/mL] | MIC [9] [µg/mL] | MIC [10] [µg/mL] | MIC (Klebsiella pneumoniae [11]) [µg/mL] | MIC (Pseudomonas aeruginosa [12]) [µg/mL] | MIC [13] [µg/mL] | MIC (Enterococcus faecium [14]) [µg/mL] | MIC (Pseudomonas aeruginosa [15]) [µg/mL] | MIC (Enterococcus faecium [16]) [µg/mL] | MIC (Staphylococcus aureus [17]) [µg/mL] | MIC (Klebsiella pneumoniae [18]) [µg/mL] | MIC [19] [µg/mL] | MIC (Staphylococcus aureus [21]) [µg/mL] | MIC (Pseudomonas aeruginosa [23]) [µg/mL] | further results |
| --- | --- | --- | --- | --- | --- | --- | --- | --- | --- | --- | --- | --- | --- | --- | --- | --- | --- | --- | --- | --- | --- |
| CCO/N=C1\CN(c2nc3c(cc2F)c(=O)c(C(=O)O)cn3C2CC2)CC1/C(N)=N\OC (stereo unspecified) | > 128 | > 128 | > 128 | > 128 | > 128 | 0.25 (≈ 0.56 µM) | 0.25 (≈ 0.56 µM) | 128 (≈ 287 µM) | 0.25 (≈ 0.56 µM) | > 128 | 64 (≈ 143 µM) | 0.125 (≈ 0.28 µM) | > 128 | 64 (≈ 143 µM) | > 128 | 0.25 (≈ 0.56 µM) | 1 (≈ 2.24 µM) | 0.25 (≈ 0.56 µM) | 0.5 (≈ 1.12 µM) | 64 (≈ 143 µM) | MIC (Pseudomonas aeruginosa [3]): > 128 µg/mL; MIC (Pseudomonas aeruginosa [20]): > 128 µg/mL; MIC (Streptococcus pneumoniae [22]): 128 µg/mL (≈ 287 µM); MIC (Streptococcus pneumoniae [24]): 0.25 µg/mL (≈ 0.56 µM); MIC (Enterococcus faecalis [25]): > 128 µg/mL |
| CCO/N=C(/N)C1CN(c2nc3c(cc2F)c(=O)c(C(=O)O)cn3C2CC2)C/C1=N\OC (stereo unspecified) | > 128 | > 128 | > 128 | > 128 | > 128 | 2 (≈ 4.48 µM) | 0.25 (≈ 0.56 µM) | 2 (≈ 4.48 µM) | 0.125 (≈ 0.28 µM) | > 128 | > 128 | 0.25 (≈ 0.56 µM) | > 128 | > 128 | > 128 | 2 (≈ 4.48 µM) | 16 (≈ 35.8 µM) | 0.25 (≈ 0.56 µM) | 2 (≈ 4.48 µM) | > 128 | MIC (Pseudomonas aeruginosa [3]): > 128 µg/mL; MIC (Pseudomonas aeruginosa [20]): > 128 µg/mL; MIC (Streptococcus pneumoniae [22]): > 128 µg/mL; MIC (Streptococcus pneumoniae [24]): > 128 µg/mL; MIC (Enterococcus faecalis [25]): > 128 µg/mL |
| CCO/N=C1\CN(c2nc3c(cc2F)c(=O)c(C(=O)O)cn3C2CC2)CC1/C(N)=N\OCC (stereo unspecified) | > 128 | > 128 | > 128 | > 128 | 128 (≈ 278 µM) | 8 (≈ 17.4 µM) | > 128 | 8 (≈ 17.4 µM) | 32 (≈ 69.5 µM) | > 128 | 128 (≈ 278 µM) | 8 (≈ 17.4 µM) | > 128 | > 128 | > 128 | > 128 | 128 (≈ 278 µM) | > 128 | 2 (≈ 4.34 µM) | > 128 | MIC (Pseudomonas aeruginosa [3]): > 128 µg/mL; MIC (Pseudomonas aeruginosa [20]): > 128 µg/mL; MIC (Streptococcus pneumoniae [22]): > 128 µg/mL; MIC (Streptococcus pneumoniae [24]): > 128 µg/mL; MIC (Enterococcus faecalis [25]): > 128 µg/mL |
| CO/N=C1\CN(c2nc3c(cc2F)c(=O)c(C(=O)O)cn3-c2ccc(F)cc2F)CC1/C(N)=N\OC (stereo unspecified) | > 128 | > 128 | > 128 | > 128 | 128 (≈ 254 µM) | 0.25 (≈ 0.496 µM) | 0.25 (≈ 0.496 µM) | 0.5 (≈ 0.991 µM) | 0.25 (≈ 0.496 µM) | > 128 | 128 (≈ 254 µM) | 0.25 (≈ 0.496 µM) | > 128 | 128 (≈ 254 µM) | > 128 | 0.25 (≈ 0.496 µM) | 1 (≈ 1.98 µM) | 0.5 (≈ 0.991 µM) | 0.5 (≈ 0.991 µM) | 128 (≈ 254 µM) | MIC (Pseudomonas aeruginosa [3]): > 128 µg/mL; MIC (Pseudomonas aeruginosa [20]): > 128 µg/mL; MIC (Streptococcus pneumoniae [22]): 16 µg/mL (≈ 31.7 µM); MIC (Streptococcus pneumoniae [24]): 0.25 µg/mL (≈ 0.496 µM); MIC (Enterococcus faecalis [25]): > 128 µg/mL |
| C[C@H]1COc2c(N3CCN(C)CC3)c(F)cc3c(=O)c(C(=O)O)cn1c23.C[C@H]1COc2c(N3CCN(C)CC3)c(F)cc3c(=O)c(C(=O)O)cn1c23.O [LEVOFLOXACIN] | 16 | 8 | 16 | 8 | 0.125 | 0.06 | 2 | 0.25 | 0.25 | 8 | 0.5 | 0.25 | 8 | 0.25 | 2 | 0.125 | 16 | 0.125 | 0.06 | 16 | MIC (Enterococcus faecalis [25]): 4 µg/mL |
